This passage reports Activity results from ChEMBL document CHEMBL3272120, “2,5,5-Trimethylthiazolidine-4-carboxylic acid, a D(-)-penicillamine-directed pseudometabolite of ethanol. Detoxication mechanism for acetaldehyde” (1978).

The source made the active and inactive calls. No cut-off for these calls is given here.

In assay [1] the test system is Rattus norvegicus. Kind of assay: Detoxification of acetaldehyde in aldehyde dehydrogenase inhibitor disuifiram/ethanol-treated rat assessed as reduction of blood acetaldehyde level at 8 mmol/kg, ip administered 1 hr prior to ethanol treatment measured after 1 hr by head space gas chromatographic analysis.
Assay [2] deals with Rattus norvegicus. Kind of assay: Detoxification of acetaldehyde in ethanol-1-[14C]-treated Sprague-Dawley rat assessed as [14C]-3-acetyl-2,5,5-trimethylthiazolidine-4-carboxylic acid excretion in urine by measuring administered dose of ethanol-1-[14C] at 8 mmol/kg, po administered with 65 mmol/kg ethanol-1-[14C] measured for 24 hrs by inverse isotope dilution method in presence of Ac2O relative to control. The format is functional. In short, it runs like this:
(§1)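 Male Sprague-Dawley rats (190–280 g), given the test agent 1 h before ethanol-1-14C (65 mmol/kg, 200 mg/mL in isotonic saline, 0.8–1.4 μCi/rat), or at the same time as it for the simultaneous-dosing lines. Held in metabolism cages for 24 h. Urine plus washings were filtered and 400 mg unlabeled carrier added. The mix was acetylated with Ac2O, purified by preparative TLC and recrystallized from EtOAc to constant specific activity. Radioactivity was then scintillation counted.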

For assay [3], the system named is Rattus norvegicus. Kind of assay: Detoxification of acetaldehyde in ethanol-1-[14C]-treated Sprague-Dawley rat assessed as [14C]-3-acetyl-2-methylthiazolidine-4-carboxylic acid excretion in urine by measuring administered dose of ethanol-1-[14C] at 7.4 mmol/kg, po administered 1 hr prior to 65 mmol/kg ethanol-1-[14C] treatment measured for 24 hrs by inverse isotope dilution method in presence of Ac2O relative to control. Type of assay: functional. The gist of the method: as §1

Assay [4] deals with Rattus norvegicus. Kind of assay: Detoxification of acetaldehyde in ethanol-1-[14C]-treated Sprague-Dawley rat assessed as [14C]-3-acetyl-2,5,5-trimethylthiazolidine-4-carboxylic acid excretion in urine by measuring administered dose of ethanol-1-[14C] at 8.1 mmol/kg, po administered with 65 mmol/kg ethanol-1-[14C] measured for 24 hrs by inverse isotope dilution method in presence of Ac2O relative to control. The format is functional. In short, it runs like this:
as §1

The subject of assay [5] is Rattus norvegicus. In words: Detoxification of acetaldehyde in ethanol-1-[14C]-treated Sprague-Dawley rat assessed as [14C]-3-acetyl-2,5,5-trimethylthiazolidine-4-carboxylic acid excretion in urine by measuring administered dose of ethanol-1-[14C] at 8.1 mmol/kg, po administered 1 hr prior to 65 mmol/kg ethanol-1-[14C] treatment measured for 24 hrs by inverse isotope dilution method in presence of Ac2O relative to control. Type of assay: functional. In short, it runs like this: as §1

Assay [6] relates to Rattus norvegicus. Kind of assay: Detoxification of acetaldehyde in aldehyde dehydrogenase inhibitor disuifiram/ethanol-1-[14C]-treated Sprague-Dawley rat assessed as [14C]-3-acetyl-2,5,5-trimethylthiazolidine-4-carboxylic acid excretion in urine by measuring administered dose of ethanol-1-[14C] at 8.1 mmol/kg, po administered 1 hr prior to 65 mmol/kg ethanol-1-[14C] treatment measured for 24 hrs by inverse isotope dilution method in presence of Ac2O relative to control. The format is functional. Set-up: scale not given: the % may be the effect or the level left. In short, it runs like this: as §1

For assay [7], the system named is Rattus norvegicus. In words: Detoxification of acetaldehyde in aldehyde dehydrogenase inhibitor disuifiram/ethanol-1-[14C]-treated Sprague-Dawley rat assessed as [14C]-3-acetyl-2,5,5-trimethylthiazolidine-4-carboxylic acid excretion in urine by measuring administered dose of ethanol-1-[14C] at 2 mmol/kg, ip administered first dose at 0.25 hrs prior to 43.5 mmol/kg ethanol-1-[14C] treatment followed by 4 doses of compound at 0.75 hrs, 3 hrs, 5 hrs, 7 hrs measured for 24 hrs by inverse isotope dilution method in presence of Ac2O relative to control. On the set-up: scale not given: the % may be the effect or the level left. Type of assay: functional.

For assay [8], the system named is Rattus norvegicus. In words: Detoxification of acetaldehyde in aldehyde dehydrogenase inhibitor pargyline/ethanol-1-[14C]-treated Sprague-Dawley rat assessed as [14C]-3-acetyl-2,5,5-trimethylthiazolidine-4-carboxylic acid excretion in urine by measuring administered dose of ethanol-1-[14C] at 8.1 mmol/kg, ip administered 1 hr prior to 65 mmol/kg ethanol-1-[14C] treatment measured for 24 hrs by inverse isotope dilution method in presence of Ac2O relative to control. Type of assay: functional. Set-up: scale not given: the % may be the effect or the level left. In short, it runs like this: as §1

Assay [9] relates to Rattus norvegicus. Kind of assay: Detoxification of acetaldehyde in aldehyde dehydrogenase inhibitor pyrogallol/ethanol-1-[14C]-treated Sprague-Dawley rat assessed as [14C]-3-acetyl-2,5,5-trimethylthiazolidine-4-carboxylic acid excretion in urine by measuring administered dose of ethanol-1-[14C] at 8.1 mmol/kg, ip administered 1 hr prior to 65 mmol/kg ethanol-1-[14C] treatment measured for 24 hrs by inverse isotope dilution method in presence of Ac2O relative to control. The format is functional. On the set-up: scale not given: the % may be the effect or the level left. The gist of the method:
as §1

Assay [10] relates to Rattus norvegicus. Kind of assay: Detoxification of acetaldehyde in ethanol-1-[14C]-treated Sprague-Dawley rat assessed as [14C]-3-acetyl-2,5,5-trimethylthiazolidine-4-carboxylic acid excretion in urine by measuring administered dose of ethanol-1-[14C] at 8.1 mmol/kg, ip administered 1 hr prior to 65 mmol/kg ethanol-1-[14C] treatment measured for 24 hrs by inverse isotope dilution method in presence of Ac2O relative to control. The format is functional. In short, it runs like this:
as §1

The subject of assay [11] is Rattus norvegicus. In words: Detoxification of acetaldehyde in aldehyde dehydrogenase inhibitor disuifiram/ethanol-1-[14C]-treated Sprague-Dawley rat assessed as [14C]-3-acetyl-2-methylthiazolidine-4-carboxylic acid excretion in urine by measuring administered dose of ethanol-1-[14C] at 8.3 mmol/kg, ip administered 1 hr prior to 65 mmol/kg ethanol-1-[14C] treatment measured for 24 hrs by inverse isotope dilution method in presence of Ac2O relative to control. Type of assay: functional. On the set-up: scale not given: the % may be the effect or the level left. The gist of the method:
as §1

The test system of assay [12] is Rattus norvegicus. Kind of assay: Detoxification of acetaldehyde in ethanol-1-[14C]-treated Sprague-Dawley rat assessed as [14C]-3-acetyl-2-methylthiazolidine-4-carboxylic acid in urine by measuring administered dose of ethanol-1-[14C] at 10 mmol/kg, ip administered 1 hr prior to 65 mmol/kg ethanol-1-[14C] treatment measured for 24 hrs by inverse isotope dilution method in presence of Ac2O relative to control. The format is functional. The gist of the method: as §1

With `CC(=O)NC(C(=O)O)C(C)(C)S` (centres undefined) [N-ACETYL PENICILLAMINE], the result in the assay on Rattus norvegicus [1] was inactive. The Activity in the assay on Rattus norvegicus [2] came out at 0%.
As to `CC(=O)N[C@@H](CS)C(=O)O` [ACETYLCYSTEINE], the result with Rattus norvegicus [1] was inactive. For the same molecule, the Activity in the assay on Rattus norvegicus [3] is 0%.
Turning to `N[C@@H](CS)C(=O)O` (stereo in doubt), the result in the assay with Rattus norvegicus [1] was inactive.
The same measure, in the same setting: in the case of `NC(CCSSCCC(N)C(=O)O)C(=O)O` (racemic) it was “inactive”; in that of `N[C@@H](CS)C(=O)O` (stereo in doubt; 2), “inactive”; in that of `NC1CCSC1=O` (racemic), “inactive”.
Turning to `NC(CCS)C(=O)O` (racemic), the result with Rattus norvegicus [1] was inactive.
In the case of `CC(C)(S)[C@@H](N)C(=O)O` [PENICILLAMINE], the Activity with Rattus norvegicus [4] is 0.4%; with Rattus norvegicus [5] it was 1.2%; in the assay with Rattus norvegicus [6], 2.7%; in the assay with Rattus norvegicus [7] it was 7.6%; in the assay with Rattus norvegicus [8], 3.3%; in the assay on Rattus norvegicus [9] it was 1.1%. Further, the Activity in the assay on Rattus norvegicus [10] stood at 0.5%. In addition, the outcome in the assay with Rattus norvegicus [1] was Active.
For the molecule `N[C@@H](CS)C(=O)O` (stereo in doubt; 2) [CYSTEINE], the Activity with Rattus norvegicus [11] and in the assay on Rattus norvegicus [12] was 0% in each case.
